Results: publication PMC7935732 (Targeted Oncology, 2021)

Test system: Chinese patients with advanced and/or metastatic cancers
Assay: Safety and tolerability
Assay type: in vivo, human
Procedure, shortened: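 Safety set: all patients with ≥ 1 dose. Patient-reported AEs were collected during treatment; chemistry, hematology and urinalysis were done at protocol time points. Laboratory and non-laboratory AEs were graded by CTCAE v4.0 and summarized by cohort.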

CCN1CCN(Cc2ccc(Nc3ncc(F)c(-c4cc(F)c5nc(C)n(C(C)C)c5c4)n3)nc2)CC1 [abemaciclib]
Grade 5 TEAE of respiratory failure (150 mg cohort): ^aOne patient reported Grade 5 TEAE of respiratory failure in 150 mg cohort
Patients who discontinued study treatment due to leukopenia (150 mg cohort): 1 patient
Patients with dose reduction from 150 to 100 mg during Cycle 1 (150 mg cohort): 5 patients
Alanine aminotransferase increased, TEAE any grade (150 mg every 12 h (n = 12)): 5 (41.7) n (%)
Anemia, TEAE any grade (150 mg every 12 h (n = 12)): 7 (58.3) n (%)
Bilirubin increased, TEAE any grade (150 mg every 12 h (n = 12)): 4 (33.3) n (%)
Blood creatinine increased, TEAE any grade (150 mg every 12 h (n = 12)): 6 (50.0) n (%)
Cough, TEAE any grade (150 mg every 12 h (n = 12)): 4 (33.3) n (%)
Decreased appetite, TEAE any grade (150 mg every 12 h (n = 12)): 9 (75.0) n (%)
Diarrhea, TEAE any grade (150 mg every 12 h (n = 12)): 9 (75.0) n (%)
Leukopenia (white blood cell count decreased), TEAE any grade (150 mg every 12 h (n = 12)): 9 (75.0) n (%)
Localized edema, TEAE any grade (150 mg every 12 h (n = 12)): 3 (25.0) n (%)
Malaise, TEAE any grade (150 mg every 12 h (n = 12)): 7 (58.3) n (%)
Nausea, TEAE any grade (150 mg every 12 h (n = 12)): 3 (25.0) n (%)
Neutropenia (neutrophil count decreased), TEAE any grade (150 mg every 12 h (n = 12)): 10 (83.3) n (%)
Patients with ≥ 1 TEAE (any grade) (150 mg every 12 h (n = 12)): 12 (100.0) n (%)
Thrombocytopenia (platelet count decreased), TEAE any grade (150 mg every 12 h (n = 12)): 6 (50.0) n (%)
Vomiting, TEAE any grade (150 mg every 12 h (n = 12)): 4 (33.3) n (%)
Patients reporting SAE of pulmonary embolism (200 mg cohort): 3 patients
Patients reporting SAE of urinary tract infection (200 mg cohort): 1 patient
Patients with dose reduction from 200 to 150 mg during Cycle 1 (200 mg cohort): 2 patients
Alanine aminotransferase increased, TEAE any grade (200 mg every 12 h (n = 13)): 2 (15.4) n (%)
Anemia, TEAE any grade (200 mg every 12 h (n = 13)): 5 (38.5) n (%)
Bilirubin increased, TEAE any grade (200 mg every 12 h (n = 13)): 1 (7.7) n (%)
Blood creatinine increased, TEAE any grade (200 mg every 12 h (n = 13)): 8 (61.5) n (%)
Cough, TEAE any grade (200 mg every 12 h (n = 13)): 4 (30.8) n (%)
Decreased appetite, TEAE any grade (200 mg every 12 h (n = 13)): 6 (46.2) n (%)
Diarrhea, TEAE any grade (200 mg every 12 h (n = 13)): 11 (84.6) n (%)
Leukopenia (white blood cell count decreased), TEAE any grade (200 mg every 12 h (n = 13)): 7 (53.8) n (%)
Localized edema, TEAE any grade (200 mg every 12 h (n = 13)): 2 (15.4) n (%)
Malaise, TEAE any grade (200 mg every 12 h (n = 13)): 6 (46.2) n (%)
Nausea, TEAE any grade (200 mg every 12 h (n = 13)): 6 (46.2) n (%)
Neutropenia (neutrophil count decreased), TEAE any grade (200 mg every 12 h (n = 13)): 9 (69.2) n (%)
Patients with ≥ 1 TEAE (any grade) (200 mg every 12 h (n = 13)): 13 (100.0) n (%)
Thrombocytopenia (platelet count decreased), TEAE any grade (200 mg every 12 h (n = 13)): 5 (38.5) n (%)
Vomiting, TEAE any grade (200 mg every 12 h (n = 13)): 4 (30.8) n (%)
Anemia TEAE (Grade 3, 150 mg (n = 12)): 2 (16.7) n (%)
Blood bilirubin increased TEAE (Grade 3, 150 mg (n = 12)): 1 (8.3) n (%)
Diarrhea TEAE (Grade 3, 150 mg (n = 12)): 1 (8.3) n (%)
Embolism TEAE (Grade 3, 150 mg (n = 12)): 1 (8.3) n (%)
Hyponatraemia TEAE (Grade 3, 150 mg (n = 12)): 2 (16.7) n (%)
Leukopenia (white blood cell count decreased) TEAE (Grade 3, 150 mg (n = 12)): 0 n (%)
Lung infection TEAE (Grade 3, 150 mg (n = 12)): 1 (8.3) n (%)
Malaise TEAE (Grade 3, 150 mg (n = 12)): 1 (8.3) n (%)
Muscular weakness TEAE (Grade 3, 150 mg (n = 12)): 1 (8.3) n (%)
Neutropenia (neutrophil count decreased) TEAE (Grade 3, 150 mg (n = 12)): 5 (41.7) n (%)
Patients with ≥ 1 TEAE of Grade ≥ 3 (Grade 3, 150 mg (n = 12)): 8 (66.7) n (%)
Thrombocytopenia (platelet count decreased) TEAE (Grade 3, 150 mg (n = 12)): 3 (25.0) n (%)
Vomiting TEAE (Grade 3, 150 mg (n = 12)): 0 n (%)
Anemia TEAE (Grade 3, 200 mg (n = 13)): 0 n (%)
Blood bilirubin increased TEAE (Grade 3, 200 mg (n = 13)): 0 n (%)
Diarrhea TEAE (Grade 3, 200 mg (n = 13)): 3 (23.1) n (%)
Embolism TEAE (Grade 3, 200 mg (n = 13)): 0 n (%)
Hyponatraemia TEAE (Grade 3, 200 mg (n = 13)): 0 n (%)
Leukopenia (white blood cell count decreased) TEAE (Grade 3, 200 mg (n = 13)): 3 (23.1) n (%)
Lung infection TEAE (Grade 3, 200 mg (n = 13)): 0 n (%)
Malaise TEAE (Grade 3, 200 mg (n = 13)): 0 n (%)
Muscular weakness TEAE (Grade 3, 200 mg (n = 13)): 0 n (%)
Neutropenia (neutrophil count decreased) TEAE (Grade 3, 200 mg (n = 13)): 3 (23.1) n (%)
Patients with ≥ 1 TEAE of Grade ≥ 3 (Grade 3, 200 mg (n = 13)): 6 (46.2) n (%)
Thrombocytopenia (platelet count decreased) TEAE (Grade 3, 200 mg (n = 13)): 2 (15.4) n (%)
Vomiting TEAE (Grade 3, 200 mg (n = 13)): 0 n (%)
Anemia TEAE (Grade 3, Total (n = 25)): 2 (8.0) n (%)
Blood bilirubin increased TEAE (Grade 3, Total (n = 25)): 1 (4.0) n (%)
Diarrhea TEAE (Grade 3, Total (n = 25)): 4 (16.0) n (%)
Hyponatraemia TEAE (Grade 3, Total (n = 25)): 2 (8.0) n (%)
Leukopenia (white blood cell count decreased) TEAE (Grade 3, Total (n = 25)): 3 (12.0) n (%)
Lung infection TEAE (Grade 3, Total (n = 25)): 1 (4.0) n (%)
Malaise TEAE (Grade 3, Total (n = 25)): 1 (4.0) n (%)
Muscular weakness TEAE (Grade 3, Total (n = 25)): 1 (4.0) n (%)
Neutropenia (neutrophil count decreased) TEAE (Grade 3, Total (n = 25)): 8 (32.0) n (%)
Patients with ≥ 1 TEAE of Grade ≥ 3 (Grade 3, Total (n = 25)): 14 (56.0) n (%)
Thrombocytopenia (platelet count decreased) TEAE (Grade 3, Total (n = 25)): 5 (20.0) n (%)
Vomiting TEAE (Grade 3, Total (n = 25)): 0 n (%)
Anemia TEAE (Grade 4, 150 mg (n = 12)): 0 n (%)
Blood bilirubin increased TEAE (Grade 4, 150 mg (n = 12)): 0 n (%)
Diarrhea TEAE (Grade 4, 150 mg (n = 12)): 0 n (%)
Embolism TEAE (Grade 4, 150 mg (n = 12)): 0 n (%)
Hyponatraemia TEAE (Grade 4, 150 mg (n = 12)): 0 n (%)
Leukopenia (white blood cell count decreased) TEAE (Grade 4, 150 mg (n = 12)): 0 n (%)
Lung infection TEAE (Grade 4, 150 mg (n = 12)): 0 n (%)
Malaise TEAE (Grade 4, 150 mg (n = 12)): 0 n (%)
Muscular weakness TEAE (Grade 4, 150 mg (n = 12)): 0 n (%)
Neutropenia (neutrophil count decreased) TEAE (Grade 4, 150 mg (n = 12)): 0 n (%)
Patients with ≥ 1 TEAE of Grade ≥ 3 (Grade 4, 150 mg (n = 12)): 1 (8.3) n (%)
Thrombocytopenia (platelet count decreased) TEAE (Grade 4, 150 mg (n = 12)): 1 (8.3) n (%)
Vomiting TEAE (Grade 4, 150 mg (n = 12)): 1 (8.3) n (%)
Anemia TEAE (Grade 4, 200 mg (n = 13)): 0 n (%)
Blood bilirubin increased TEAE (Grade 4, 200 mg (n = 13)): 0 n (%)
Diarrhea TEAE (Grade 4, 200 mg (n = 13)): 0 n (%)
Embolism TEAE (Grade 4, 200 mg (n = 13)): 3 (23.1) n (%)
Hyponatraemia TEAE (Grade 4, 200 mg (n = 13)): 0 n (%)
Leukopenia (white blood cell count decreased) TEAE (Grade 4, 200 mg (n = 13)): 0 n (%)
Lung infection TEAE (Grade 4, 200 mg (n = 13)): 0 n (%)
Malaise TEAE (Grade 4, 200 mg (n = 13)): 0 n (%)
Muscular weakness TEAE (Grade 4, 200 mg (n = 13)): 0 n (%)
Neutropenia (neutrophil count decreased) TEAE (Grade 4, 200 mg (n = 13)): 0 n (%)
Patients with ≥ 1 TEAE of Grade ≥ 3 (Grade 4, 200 mg (n = 13)): 3 (23.1) n (%)
Thrombocytopenia (platelet count decreased) TEAE (Grade 4, 200 mg (n = 13)): 0 n (%)
Vomiting TEAE (Grade 4, 200 mg (n = 13)): 0 n (%)
Anemia TEAE (Grade 4, Total (n = 25)): 0 n (%)
Blood bilirubin increased TEAE (Grade 4, Total (n = 25)): 0 n (%)
Diarrhea TEAE (Grade 4, Total (n = 25)): 0 n (%)
Hyponatraemia TEAE (Grade 4, Total (n = 25)): 0 n (%)
Leukopenia (white blood cell count decreased) TEAE (Grade 4, Total (n = 25)): 0 n (%)
Lung infection TEAE (Grade 4, Total (n = 25)): 0 n (%)
Malaise TEAE (Grade 4, Total (n = 25)): 0 n (%)
Muscular weakness TEAE (Grade 4, Total (n = 25)): 0 n (%)
Neutropenia (neutrophil count decreased) TEAE (Grade 4, Total (n = 25)): 0 n (%)
Patients with ≥ 1 TEAE of Grade ≥ 3 (Grade 4, Total (n = 25)): 4 (16.0) n (%)
Thrombocytopenia (platelet count decreased) TEAE (Grade 4, Total (n = 25)): 1 (4.0) n (%)
Vomiting TEAE (Grade 4, Total (n = 25)): 1 (4.0) n (%)
Alanine aminotransferase increased, TEAE any grade (Total (n = 25)): 7 (28.0) n (%)
Anemia, TEAE any grade (Total (n = 25)): 12 (48.0) n (%)
Bilirubin increased, TEAE any grade (Total (n = 25)): 5 (20.0) n (%)
Blood creatinine increased, TEAE any grade (Total (n = 25)): 14 (56.0) n (%)
Cough, TEAE any grade (Total (n = 25)): 8 (32.0) n (%)
Decreased appetite, TEAE any grade (Total (n = 25)): 15 (60.0) n (%)
Diarrhea, TEAE any grade (Total (n = 25)): 20 (80.0) n (%)
Leukopenia (white blood cell count decreased), TEAE any grade (Total (n = 25)): 16 (64.0) n (%)
Localized edema, TEAE any grade (Total (n = 25)): 5 (20.0) n (%)
Malaise, TEAE any grade (Total (n = 25)): 13 (52.0) n (%)
Nausea, TEAE any grade (Total (n = 25)): 9 (36.0) n (%)
Neutropenia (neutrophil count decreased), TEAE any grade (Total (n = 25)): 19 (76.0) n (%)
Patients with ≥ 1 TEAE (any grade) (Total (n = 25)): 25 (100.0) n (%)
Thrombocytopenia (platelet count decreased), TEAE any grade (Total (n = 25)): 11 (44.0) n (%)
Vomiting, TEAE any grade (Total (n = 25)): 8 (32.0) n (%)
Discontinuation of study treatment due to diarrhea or neutropenia (all treated patients): No patient discontinued
ECG data or vital signs findings (all treated patients): No clinically meaningful findings
Febrile neutropenia (all treated patients): No febrile neutropenia was reported
Diarrhea Grade 4 or 5 (all treated patients (n = 25)): not reported
Diarrhea of Grade 3 (all treated patients (n = 25)): 4 patients
Patients reporting at least one TEAE of any grade (all treated patients (n = 25)): 100%
Patients who died on treatment due to AE (respiratory failure) (all treated patients (n = 25)): 4.0%
Patients who discontinued treatment due to AEs (all treated patients (n = 25)): 16%
Patients with TEAE of Grade 4 in severity (all treated patients (n = 25)): 16.0%
Thrombocytopenia TEAE of Grade ≥ 3 (all treated patients (n = 25)): 24%
Neutropenia TEAE of Grade ≥ 3 (all treated patients (n = 25), all Grade 3): 32%
Patients reporting serious adverse events (SAEs) (in total (n = 25)): 24.0%
Patients with 3 or more episodes of diarrhea (of the 20 patients experiencing diarrhea): 7 patients
